Usually IC50 stands for the concentration at which inhibition is half-maximal.

Activity calls are given as the source filed them. No cut-off for these calls is given here.

Data on one compound can be found in ChEMBL document CHEMBL1777776, “Identification of 2-mercaptohexanoic acids as dual inhibitors of 5-lipoxygenase and microsomal prostaglandin E₂ synthase-1” (Bioorg Med Chem, 2011).

Experiment [1] has as its target T1, Polyunsaturated fatty acid lipoxygenase ALOX15 (Homo sapiens) (UniProt P16050).
T1 sequence (whole entry): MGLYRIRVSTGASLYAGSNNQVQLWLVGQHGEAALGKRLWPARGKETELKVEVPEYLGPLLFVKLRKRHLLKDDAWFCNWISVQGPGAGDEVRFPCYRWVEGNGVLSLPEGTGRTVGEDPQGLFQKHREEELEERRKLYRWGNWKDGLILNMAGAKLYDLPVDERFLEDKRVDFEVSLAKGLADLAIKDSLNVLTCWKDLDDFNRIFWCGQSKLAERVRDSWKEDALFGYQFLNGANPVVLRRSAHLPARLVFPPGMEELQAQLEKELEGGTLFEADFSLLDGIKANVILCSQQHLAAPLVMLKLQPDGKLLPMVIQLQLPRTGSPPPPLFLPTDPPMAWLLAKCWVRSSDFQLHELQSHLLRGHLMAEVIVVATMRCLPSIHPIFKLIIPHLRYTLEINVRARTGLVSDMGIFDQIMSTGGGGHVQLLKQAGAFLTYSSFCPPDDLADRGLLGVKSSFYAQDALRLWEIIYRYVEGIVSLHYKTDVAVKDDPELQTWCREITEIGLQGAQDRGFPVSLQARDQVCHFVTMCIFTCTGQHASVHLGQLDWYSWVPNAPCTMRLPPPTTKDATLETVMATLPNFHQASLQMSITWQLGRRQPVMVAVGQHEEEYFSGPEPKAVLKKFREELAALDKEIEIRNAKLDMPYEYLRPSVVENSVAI
The experiment in a line: Inhibition of 15-lipoxygenase in A23187-stimulated human PMNL assessed as reduction of 15(S)-H(P)ETE formation up to 10 uM preincubated 15 mins by RP-HPLC analysis in presence of exogenous arachidonic acid. An outline of the steps: (§1)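 Freshly isolated human PMNL (5 × 10⁶/ml PGC buffer: PBS pH 7.4, 1 mg/ml glucose, 1 mM CaCl₂) preincubated with compound 15 min at 37 °C. Stimulated with 2.5 µM A23187 plus exogenous AA for 10 min at 37 °C. Stopped with methanol, PGB₁ added as internal standard, lipoxygenase products analysed by HPLC. Mean of n = 3–5.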

Experiment [2] deals with T2, Prostaglandin G/H synthase 2 (Homo sapiens) (UniProt P35354).
T2 sequence (whole entry): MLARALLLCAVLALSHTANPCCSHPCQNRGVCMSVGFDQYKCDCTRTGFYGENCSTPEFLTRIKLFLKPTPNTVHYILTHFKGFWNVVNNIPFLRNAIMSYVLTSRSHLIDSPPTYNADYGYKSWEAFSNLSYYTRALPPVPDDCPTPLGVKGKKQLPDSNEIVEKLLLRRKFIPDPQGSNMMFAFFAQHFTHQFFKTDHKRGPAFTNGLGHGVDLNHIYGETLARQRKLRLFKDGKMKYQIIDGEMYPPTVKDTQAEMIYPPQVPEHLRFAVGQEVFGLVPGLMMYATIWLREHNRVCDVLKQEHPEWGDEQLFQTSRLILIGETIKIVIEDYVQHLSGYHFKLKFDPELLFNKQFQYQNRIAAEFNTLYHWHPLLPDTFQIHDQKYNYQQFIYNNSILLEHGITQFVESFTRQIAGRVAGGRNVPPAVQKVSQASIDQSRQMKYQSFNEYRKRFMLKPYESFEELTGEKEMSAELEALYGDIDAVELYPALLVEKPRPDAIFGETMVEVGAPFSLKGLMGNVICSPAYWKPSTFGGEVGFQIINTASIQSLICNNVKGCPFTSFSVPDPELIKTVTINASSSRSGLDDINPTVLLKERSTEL
Briefly: Inhibition of human recombinant COX2 assessed as residual activity at 10 uM after 5 mins. In short, it runs like this:
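Ovine COX-1 (50 units) or human recombinant COX-2 (20 units) in 1 ml 100 mM Tris pH 8 with 5 mM glutathione, 5 µM haemoglobin and 100 µM EDTA. Preincubated with 10 µM compound 5 min at 4 °C, warmed 60 s at 37 °C. Started with AA (5 µM for COX-1, 2 µM for COX-2), run 5 min at 37 °C. 12-HHT extracted and analysed by HPLC. n = 3.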

Experiment [3] has as its target T3, Polyunsaturated fatty acid 5-lipoxygenase (Homo sapiens) (UniProt P09917).
T3 sequence (whole entry): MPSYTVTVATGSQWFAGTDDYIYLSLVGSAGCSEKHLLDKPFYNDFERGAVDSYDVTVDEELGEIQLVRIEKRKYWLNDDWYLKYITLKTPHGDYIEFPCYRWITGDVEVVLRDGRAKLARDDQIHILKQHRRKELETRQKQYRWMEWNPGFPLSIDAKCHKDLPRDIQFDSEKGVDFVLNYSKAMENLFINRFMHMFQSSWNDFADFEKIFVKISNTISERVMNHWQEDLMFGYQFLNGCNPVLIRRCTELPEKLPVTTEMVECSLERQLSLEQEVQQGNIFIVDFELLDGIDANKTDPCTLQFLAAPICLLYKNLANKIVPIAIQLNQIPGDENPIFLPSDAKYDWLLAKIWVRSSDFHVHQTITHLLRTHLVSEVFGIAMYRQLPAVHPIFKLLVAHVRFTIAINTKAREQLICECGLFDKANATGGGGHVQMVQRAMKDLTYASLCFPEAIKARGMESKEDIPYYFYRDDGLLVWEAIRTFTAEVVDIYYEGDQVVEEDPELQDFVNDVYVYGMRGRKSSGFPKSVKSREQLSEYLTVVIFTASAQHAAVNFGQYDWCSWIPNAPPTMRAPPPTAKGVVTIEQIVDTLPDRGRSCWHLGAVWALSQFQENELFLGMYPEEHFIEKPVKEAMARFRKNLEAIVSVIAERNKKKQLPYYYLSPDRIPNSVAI
Briefly: Inhibition of human recombinant 5-lipoxygenase expressed in Escherichia coli BL21 assessed as enzyme product formation measured up to 30 uM in presence of 13(S)-HpODE. An outline of the steps: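 Human 5-LO expressed in E. coli BL21 (pT3-5LO), affinity-purified and used at once. 0.5 µg enzyme in 1 ml PBS/EDTA with 1 mM ATP preincubated with compound 5–10 min at 4 °C, then warmed 30 s at 37 °C. Reaction started with 2 mM CaCl₂ and AA (routinely 20 µM), with or without 1 µM 13(S)-HpODE. Run 10 min at 37 °C, stopped with ice-cold methanol, products analysed by HPLC. Washout: 10-fold dilution (10 to 1 µM).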

Experiment [4] concerns the target T4, Polyunsaturated fatty acid 5-lipoxygenase (Homo sapiens, UniProt P09917).
T4 sequence (P09917 whole entry): T3 sequence (whole entry)
The experiment in a line: Inhibition of 5-lipoxygenase in A23187-stimulated human PMNL assessed as enzyme product formation preincubated 15 mins by RP-HPLC analysis in presence of exogenous arachidonic acid. An outline of the steps:
as §1

As to `CCCCC(Sc1ccc(OCCCOc2ccc(-c3ccccc3)cc2)cc1)C(=O)O` (centres undefined), the inhibition entry in experiment [1] and in experiment [2] was “inactive” throughout. Besides, in experiment [3], the inhibition result was “Active”. Further, the IC50 in experiment [4] came out at 0.9 µM.
